SENP7 block = SENP7 protease inhibitors, primary screen, biochemical, luminescence, uHTS. AID 434973, 2010. recombinant SENP7, Z-RLRGG-aminoluciferin luminescence, 40 min. 1.5% of 330,000 active. inhibition, % at 5 µM;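 active = inhibition above about 50% at the single test dose, limit read from the data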
Target sequence (Q9BQF6 706-1050 limits assumed): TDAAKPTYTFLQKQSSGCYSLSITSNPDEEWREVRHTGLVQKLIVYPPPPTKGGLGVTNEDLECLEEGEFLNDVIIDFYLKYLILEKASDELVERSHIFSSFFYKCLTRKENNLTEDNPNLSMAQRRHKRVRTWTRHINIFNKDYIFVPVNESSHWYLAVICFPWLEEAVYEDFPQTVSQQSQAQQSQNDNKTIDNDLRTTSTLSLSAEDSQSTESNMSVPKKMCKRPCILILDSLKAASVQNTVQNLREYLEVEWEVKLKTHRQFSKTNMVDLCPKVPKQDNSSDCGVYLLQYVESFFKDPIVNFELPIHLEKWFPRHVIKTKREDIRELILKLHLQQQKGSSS
SENP1 FRET inh = human SENP1 catalytic domain inhibitors, primary screen, biochemical, FRET, uHTS | recombinant SENP1 catalytic domain, CyPet-SUMO1-YPet FRET cleavage | 0.21% of 360,000 active | Sentrin-specific protease 1 (Homo sapiens), Q9P0U3 | inhibition, % at 10 µM;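 active = inhibition at least 30% at 10 µM, raw YFP signal under a set limit, fluorescence ratio 0.5 to 1.5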
Target sequence (Q9P0U3 419-644 limits assumed): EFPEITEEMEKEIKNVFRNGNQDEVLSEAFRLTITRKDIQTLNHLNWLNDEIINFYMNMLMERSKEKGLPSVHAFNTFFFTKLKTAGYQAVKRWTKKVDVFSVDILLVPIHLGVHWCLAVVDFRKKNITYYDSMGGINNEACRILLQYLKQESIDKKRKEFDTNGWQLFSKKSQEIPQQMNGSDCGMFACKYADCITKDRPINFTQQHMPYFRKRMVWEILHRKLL
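Material: hSENP1 catalytic domain, recombinant; medium: Tris pH 8 with BME, BSA, NP40 and catalase; compound: single concentration of 10 µM compound, 0.5% DMSO final; technique: FRET read of cyan and yellow fluorescence; timing: 50 min enzyme reaction, room temperature, light-protected; reagent: SFCypet-SUMO1-SFYpet substrate at 25 nM; control set: no-enzyme low, enzyme-DMSO high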
SENP8 block-1 = SENP8 protease inhibitors, primary screen, biochemical, luminescence; Sentrin-specific protease 8 (Homo sapiens), Q96LD8; purified SENP8, Z-RLRGG-aminoluciferin cleavage; inhibition, % at 10 µM; 1.2% of 330,000 active; AID 2540, 2010; in the data active = inhibition above about 50%
SENP8 block-2 = human SENP8 protease inhibitors, primary screen, biochemical, fluorescence, Nedd8 protein substrate, uHTS. 0.64% of 360,000 active. inhibition, % at 20 µM. recombinant SENP8. Sentrin-specific protease 8 (Homo sapiens), Q96LD8. AID 602440, 2012; in the data active = inhibition mostly above about 40%, no sharp cut-off; inactive = mostly below about 27%
HSP90 refold inh = HSP90 inhibitors, primary screen, cell lysate, luminescence. inhibition, % at 5.6 µM. Rabbit reticulocyte lysate, luciferase refolding luminescence, 3 h. 0.91% of 290,000 active;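 active = inhibition above the screen-wide mean plus 3 SD, computed separately per campaign, cut at about 16% in these data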;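 note: inhibitors lower the luminescence because luciferase stays unfolded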
SENP6 inh = SENP6 protease inhibitors, primary screen, biochemical, luminescence, uHTS; inhibition, % at 10 µM; Sentrin-specific protease 6 (Homo sapiens), Q9GZR1; 1.8% of 330,000 active; Recombinant SENP6 catalytic domain, aminoluciferin luminescence;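 active = inhibition above about 50% at the single tested dose, limit read from the data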
HSP90 confirm = HSP90 inhibitors, confirmation, cell lysate, luminescence; inhibition, % at 5.9 µM; rabbit reticulocyte lysate, luciferase refolding luminescence, 3 h; shares compounds with HSP90 refold inh; AID 1846, 2009; 64% of 2,300 active; in the data active = inhibition above about 18%
luciferase ctr = firefly luciferase inhibitors, HSP90 counter-screen, confirmation, artefact control for HSP90 inhibitor project, biochemical, luminescence, triplicate; shares compounds with HSP90 refold inh; purified native firefly luciferase; inhibition, % at 5.9 µM; 48% of 2,300 active; AID 1847, 2009;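 active = inhibition above the mean inhibition of all tested sample wells plus 3 SD, cut at about 10% in these data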
Large screens that a line does not name were inactive (follow-up assays come after a bar, where shown). Hits are enriched below; roughly 2.9% of the tested compounds scored in any of these assays.

Cc1nn(-c2ccccc2)c2c1C(c1ccc(Br)s1)C(C#N)=C(N)O2 (centres undefined)	none (no result: SENP7 block, SENP8 block-1, SENP6 inh)
O=C(CSc1ncccc1C(=O)O)c1ccc2ccccc2c1	HSP90 refold inh 96 | HSP90 confirm 93 | luciferase ctr inactive
CN1/C(=C\C=C2/SC(=S)N(CC(=O)O)C2=O)C(C)(C)c2ccccc21	none
CC(C)(C)C(=O)Nc1ccc(/C=C/C(=O)c2ccco2)cc1	HSP90 refold inh 26.2 | HSP90 confirm 39.9 | luciferase ctr 49.9
Cc1ccccc1-c1nc2sc3c(c2c(=O)n1N)CCCC3	HSP90 refold inh 37.6 | HSP90 confirm 36.6 | luciferase ctr 37.0
CC1=NN(c2cccc([N+](=O)[O-])c2)C(=O)C1	none
c1ccn2c(c1)nc1c2nc2ccccn21	none
O=C1c2ccccc2NC(c2ccc3c(c2)OCCO3)N1c1ccc2c(c1)OCCO2 (centres undefined)	HSP90 refold inh 22.3 | HSP90 confirm 16.7 | luciferase ctr inactive
Cn1c(=O)[nH]c(=O)c2c1nc(Br)n2CC(O)COCc1ccccc1 (centres undefined)	HSP90 refold inh 17 | HSP90 confirm inactive | luciferase ctr inactive
CC(=O)c1c(C)[nH]c(C(=O)Nc2nc(C)cs2)c1C	HSP90 refold inh 51 | HSP90 confirm 77 | luciferase ctr 66
CCC(C)Sc1ccc([C@H]2N[C@@](C)(C(=O)OC)[C@H]3C(=O)N(C)C(=O)[C@@H]23)cc1 (some centres undefined)	none (no result: HSP90 refold inh)
Cc1nc(N)sc1-c1csc(Nc2ccccc2)n1	HSP90 refold inh 25.5 | HSP90 confirm inactive | luciferase ctr inactive
Cc1cccc(C)c1NC(=O)CNC(=O)c1ccc2ccccc2n1	none (no result: HSP90 refold inh)
COc1ccc(/C=N\Nc2ccccc2[N+](=O)[O-])c(C(=O)O)c1OC	HSP90 refold inh 18 | HSP90 confirm inactive | luciferase ctr inactive
O=C1N=C(N2CCCC2)S/C1=C\C=C\c1ccccc1	HSP90 refold inh 36 | HSP90 confirm 56 | luciferase ctr 54
CCC(C)n1c(SCC(=O)NC2CCS(=O)(=O)C2)nc2ccccc2c1=O (centres undefined)	none (no result: HSP90 refold inh)
COc1ccc(OC)c(NC(=O)c2[nH]c(C)c(C(C)=O)c2C)c1	HSP90 refold inh 27 | HSP90 confirm inactive | luciferase ctr inactive
CCN(CC(=O)Nc1ccc(OC)cc1)C(=O)C1CCN(C(=O)c2ccc(Cl)cc2)CC1	none (no result: HSP90 refold inh)
CCOC(=O)c1ccc(Oc2coc3cc(O)ccc3c2=O)cc1	none
O=C1NC[C@H](CCCCN2CCN(Cc3ccccc3)C(=O)C2=O)N(CC2CCCCC2)C1=O	none (no result: SENP7 block, SENP8 block-1, HSP90 refold inh, SENP6 inh)
Cc1ccc(N2CC(O)=C(c3nc4ccccc4c(=O)[nH]3)C2=N)cc1C	HSP90 refold inh 25.0 | HSP90 confirm inactive | luciferase ctr inactive
O=C(c1ccc(NS(=O)(=O)c2cccc(F)c2)cc1)N1CCCCC1	HSP90 refold inh 24.4 | HSP90 confirm inactive | luciferase ctr inactive
Cc1ccc2c(=O)n3c(nc2c1)C(C)NC(=O)c1cccnc1-3 (centres undefined)	none (no result: SENP7 block, SENP8 block-1, HSP90 refold inh, SENP6 inh)
O=C1NCCOC(=O)[C@@H](Cc2ccc(F)cc2)C/C=C\C[C@@H]1CC(=O)N(CCO)Cc1ccccc1	none (no result: HSP90 refold inh)
COc1ccc(-n2nc(C(=O)NCC(=O)N3CCN(Cc4ccccc4)CC3)c3ccccc3c2=O)cc1	HSP90 refold inh 24 | HSP90 confirm inactive | luciferase ctr inactive
COc1ccc(OC)c(Cc2nnc(CCC(=O)NC3C4CC5CC(C4)CC3C5)o2)c1 (centres undefined)	HSP90 refold inh 18 | HSP90 confirm inactive | luciferase ctr inactive
Cc1cccc(NC(=O)CNC(=O)CN2CCN(C)CC2)c1C	none (no result: HSP90 refold inh)
CCOc1ccc(/C=N/NC(=O)c2ccccc2O)cc1CN1CC2CC(C1)c1cccc(=O)n1C2 (centres undefined)	none (no result: HSP90 refold inh)
O=C(NCCc1cccs1)c1ccc(Cl)cc1	HSP90 refold inh 19 | HSP90 confirm 45 | luciferase ctr 41
CCOC(=O)c1csc(NC(=O)c2ccc3c(c2)OCCO3)n1	HSP90 refold inh 57 | HSP90 confirm 84 | luciferase ctr inactive
Nc1sc2c(c1C(=O)c1ccccc1)CCCC2	HSP90 refold inh 31 | HSP90 confirm inactive | luciferase ctr inactive
Cc1ccc2cc(CCNC(=O)c3ccc(S(=O)(=O)N4CCOCC4)cc3)c(=O)[nH]c2c1	none
O=C(CCC(=O)c1cccs1)NNC(=O)c1ccc(Cl)cc1	none (no result: HSP90 refold inh)
CC(C)c1ccc(OCc2ccc(C(=O)NN3CCN(C)CC3)o2)cc1	HSP90 refold inh 19 | HSP90 confirm 18 | luciferase ctr inactive
CC(C)(C)n1nnnc1C(c1ccccc1F)N1CCN(C2CCCC2)CC1 (centres undefined)	HSP90 refold inh 22.5 (no result: SENP7 block, SENP8 block-1, SENP6 inh) | HSP90 confirm inactive | luciferase ctr inactive
Cc1cc(O)ccc1Nc1nc(-c2sc(N)nc2C)cs1	HSP90 refold inh 33.7 | HSP90 confirm inactive | luciferase ctr inactive
CC(C)(C)c1cc(NC(=O)c2cccs2)no1	SENP7 block 94.8, SENP8 block-1 88.1, HSP90 refold inh 20.7, SENP6 inh 89.0 | HSP90 confirm 35.7 | luciferase ctr 13.2
O=C(Nc1ccc(N2CCOCC2)cc1)c1cnccn1	HSP90 refold inh 46 | HSP90 confirm 67 | luciferase ctr 44
CN(c1ccccc1)S(=O)(=O)c1cccc(NC(=O)CN2C(=O)NC3(CCCC3)C2=O)c1	none (no result: HSP90 refold inh)
CCc1nc2c(OCc3ccc(Cl)cc3Cl)cccn2c1N(C)C(=O)C1CC1	none (no result: SENP7 block, SENP8 block-1, HSP90 refold inh, SENP6 inh)
Cc1ccc(C(=O)NCCc2cccs2)cc1	HSP90 refold inh 55 | HSP90 confirm 74 | luciferase ctr 62
COc1cc(C2Nc3ccccc3C(=O)N2c2ccc3c(c2)OCCO3)ccc1OCC(C)C (centres undefined)	HSP90 refold inh 44.7 | HSP90 confirm inactive | luciferase ctr inactive
CC1(C)CC(=O)c2c(O)cc(OCc3ccc(Br)cc3)cc2O1	none
CCNC(=O)CSc1nnc(-c2cccc(S(=O)(=O)N3CCOCC3)c2)o1	none (no result: HSP90 refold inh)
O=C(NCCc1ccc(Cl)cc1)c1ccc2c(c1)OCO2	none
O=C(Nc1nnc(-c2ccco2)s1)C1CC1	none
CC(=O)Nc1c(C(=O)Nc2ccc3c(c2)OCO3)oc2ccccc12	none

Screening data as filed in PubChem BioAssay.
